Converted amounts (≈) assume the structure as drawn.
How the values were obtained:
Escherichia coli = assay: Antibacterial activity against Escherichia coli after 12 hrs by MTT assay; format: functional, organism-based
Summary of the method: (§1)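 MTT broth-dilution assay; drug-containing medium added to final concentrations of 320, 160, 40, 10, 2.5 and 0.25 µg/mL, each in triplicate. After 12 h, 25 µL of 5 mg/mL MTT in PBS added; after 4 h medium discarded, formazan dissolved in 150 µL DMSO with 10 min shaking, absorbance read at 490 nm; 50% inhibitory concentration reported.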

Pseudomonas aeruginosa = assay: Antibacterial activity against Pseudomonas aeruginosa after 12 hrs by MTT assay; format: functional, organism-based; summary of the method: as §1
Bacillus subtilis = assay: Antibacterial activity against Bacillus subtilis after 12 hrs by MTT assay; format: functional, organism-based; summary of the method: as §1
Bacillus thuringiensis = assay: Antibacterial activity against Bacillus thuringiensis after 12 hrs by MTT assay; format: functional, organism-based; summary of the method: as §1
[1] = Inhibition of Escherichia coli FabH expressed in Escherichia coli BL21 (DE3) after 25 mins
Summary of the method: (§2)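 His-tagged FabH purified by Ni-NTA (IPTG 0.5 mM induction in kanamycin LB), stored at 2 mg/mL. 20 µL reaction: 20 mM Na2HPO4 pH 7.0, 0.5 mM DTT, 0.25 mM MgCl2, 2.5 µM holo-ACP, 1 nM FabH; after 1 min, 25 µM acetyl-CoA, 0.5 mM NADH, 0.5 mM NADPH added for 25 min; 3H incorporation by liquid scintillation; inhibitors from DMSO stock, final DMSO ≤2%; IC50 determined.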

[2] = Inhibition of Pseudomonas aeruginosa FabH after 25 mins; summary of the method: as §2
[3] = Cytotoxicity against human macrophages up to 160 ug/ml after 24 hrs by MTT assay; format: cell-based; conditions: macrophage
Summary of the method: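 Cells grown to 90% confluency, switched to serum-free DMEM, exposed to various concentrations for 24 h; viability by MTT, read spectrophotometrically as absorbance difference 570 minus 630 nm.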

[4] = Cytotoxicity against human macrophages assessed as change in morphology at 0.25 to 160 ug/ml after 24 hrs using Giemsa staining by phase contrast microscopic analysis; format: cell-based; conditions: macrophage
Summary of the method: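 Confluent cells (100 µL stock suspension) grown to 90% confluency, medium replaced with serum-free DMEM, then exposed 24 h to 0.25 or 160 µg/mL test compound; cell morphology compared with untreated control after Giemsa staining under phase contrast microscopy.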

IC50 [1]	IC50 [2]	SMILES	IC50 (Escherichia coli)	IC50 (Pseudomonas aeruginosa)	IC50 (Bacillus subtilis)	IC50 (Bacillus thuringiensis)	Activity [3]	Activity [4]
		O=[N+]([O-])c1cnc(/C=C/c2ccccc2)n1CCO	> 200 mg/L	12.4 mg/L (≈ 47.8 µM)	49.3 mg/L (≈ 190 µM)	49.5 mg/L (≈ 191 µM)		
		COc1ccc(/C=C/c2ncc([N+](=O)[O-])n2CCO)cc1	89.1 mg/L (≈ 308 µM)	30.2 mg/L (≈ 104 µM)	146 mg/L (≈ 506 µM)	67.4 mg/L (≈ 233 µM)		
		O=[N+]([O-])c1cnc(/C=C/c2ccc(Br)cc2)n1CCO	119 mg/L (≈ 353 µM)	32.2 mg/L (≈ 95.2 µM)	114 mg/L (≈ 336 µM)	19.2 mg/L (≈ 56.8 µM)		
		O=[N+]([O-])c1cnc(/C=C/c2cccc(F)c2)n1CCO	114 mg/L (≈ 412 µM)	16.8 mg/L (≈ 60.6 µM)	36.6 mg/L (≈ 132 µM)	55.1 mg/L (≈ 199 µM)		
		O=[N+]([O-])c1cnc(/C=C/c2ccc(Cl)cc2)n1CCO	> 200 mg/L	48.3 mg/L (≈ 164 µM)	32.8 mg/L (≈ 112 µM)	32.1 mg/L (≈ 109 µM)		
16.5 µM	22.5 µM	O=[N+]([O-])c1cnc(/C=C/c2ccc(F)cc2)n1CCO	57.2 mg/L (≈ 206 µM)	1.7 mg/L (≈ 6.13 µM)	8.8 mg/L (≈ 31.7 µM)	12.5 mg/L (≈ 45.1 µM)		
		O=[N+]([O-])c1cnc(/C=C/c2cccc(Cl)c2)n1CCO	119 mg/L (≈ 406 µM)	14.7 mg/L (≈ 50 µM)	40.7 mg/L (≈ 139 µM)	25.7 mg/L (≈ 87.5 µM)		
		COc1cccc(/C=C/c2ncc([N+](=O)[O-])n2CCO)c1	> 200 mg/L	46.1 mg/L (≈ 159 µM)	26.2 mg/L (≈ 90.6 µM)	12.1 mg/L (≈ 41.8 µM)		
2.1 µM	12.4 µM	O=[N+]([O-])c1ccc(/C=C/c2ncc([N+](=O)[O-])n2CCO)cc1	36.4 mg/L (≈ 120 µM)	15.5 mg/L (≈ 50.9 µM)	9 mg/L (≈ 29.6 µM)	13.9 mg/L (≈ 45.7 µM)	Non-toxic	Non-toxic
		COc1ccccc1/C=C/c1ncc([N+](=O)[O-])n1CCO	188 mg/L (≈ 649 µM)	20.4 mg/L (≈ 70.5 µM)	19.8 mg/L (≈ 68.4 µM)	37.3 mg/L (≈ 129 µM)		
		O=[N+]([O-])c1cnc(/C=C/c2cccc(Br)c2)n1CCO	116 mg/L (≈ 342 µM)	43.6 mg/L (≈ 129 µM)	24.4 mg/L (≈ 72.2 µM)	23.4 mg/L (≈ 69.2 µM)		
4.2 µM	15.9 µM	CCOC(OCC)c1ccc(/C=C/c2ncc([N+](=O)[O-])n2CCO)cc1	59.2 mg/L (≈ 164 µM)	70.3 mg/L (≈ 195 µM)	17.9 mg/L (≈ 49.5 µM)	5.9 mg/L (≈ 16.3 µM)		
4.4 µM	19.2 µM	O=[N+]([O-])c1cnc(/C=C/c2ccccc2F)n1CCO	> 200 mg/L	6.8 mg/L (≈ 24.5 µM)	61.5 mg/L (≈ 222 µM)	29.9 mg/L (≈ 108 µM)		
6.5 µM	29.2 µM	O=[N+]([O-])c1cnc(/C=C/c2ccccc2Cl)n1CCO	175 mg/L (≈ 595 µM)	17.8 mg/L (≈ 60.6 µM)	2.9 mg/L (≈ 9.87 µM)	37.8 mg/L (≈ 129 µM)		
		Cc1ccc(/C=C/c2ncc([N+](=O)[O-])n2CCO)cc1	145 mg/L (≈ 530 µM)	2.9 mg/L (≈ 10.6 µM)	42.6 mg/L (≈ 156 µM)	28.6 mg/L (≈ 105 µM)		
		O=[N+]([O-])c1cnc(/C=C/c2c(F)cccc2Cl)n1CCO	82.1 mg/L (≈ 263 µM)	38.1 mg/L (≈ 122 µM)	19.6 mg/L (≈ 62.9 µM)	25.3 mg/L (≈ 81.2 µM)		
		O=[N+]([O-])c1cnc(/C=C/c2ccc(Cl)cc2Cl)n1CCO	> 200 mg/L	39.3 mg/L (≈ 120 µM)	57.1 mg/L (≈ 174 µM)	36.7 mg/L (≈ 112 µM)		
10.2 µM	25.6 µM	CN(C)c1ccc(/C=C/c2ncc([N+](=O)[O-])n2CCO)cc1	88 mg/L (≈ 291 µM)	121 mg/L (≈ 400 µM)	17.2 mg/L (≈ 56.9 µM)	7.2 mg/L (≈ 23.8 µM)		
		O=[N+]([O-])c1cccc(/C=C/c2ncc([N+](=O)[O-])n2CCO)c1	> 200 mg/L	74.6 mg/L (≈ 245 µM)	53.1 mg/L (≈ 175 µM)	7 mg/L (≈ 23 µM)		
		O=[N+]([O-])c1cnc(/C=C/c2ccccc2Br)n1CCO	> 200 mg/L	7.6 mg/L (≈ 22.5 µM)	27.9 mg/L (≈ 82.5 µM)	9.3 mg/L (≈ 27.5 µM)		
		O=[N+]([O-])c1ccccc1/C=C/c1ncc([N+](=O)[O-])n1CCO	157 mg/L (≈ 517 µM)	12.8 mg/L (≈ 42.1 µM)	11.8 mg/L (≈ 38.8 µM)	5.8 mg/L (≈ 19.1 µM)		
11 µM	10.2 µM	O=[N+]([O-])c1cnc(/C=C/c2ccc3ccccc3c2)n1CCO	> 200 mg/L	19.8 mg/L (≈ 64 µM)	3.6 mg/L (≈ 11.6 µM)	11.9 mg/L (≈ 38.5 µM)		
3.4 µM	7.9 µM	O=[N+]([O-])c1cnc(/C=C/c2ccc(OCc3ccccc3)cc2)n1CCO	34.3 mg/L (≈ 93.9 µM)	14.5 mg/L (≈ 39.7 µM)	6.3 mg/L (≈ 17.2 µM)	9.8 mg/L (≈ 26.8 µM)	Non-toxic	Non-toxic
		O=[N+]([O-])c1cnc(/C=C/c2cccc3ccccc23)n1CCO	153 mg/L (≈ 496 µM)	13.1 mg/L (≈ 42.4 µM)	13.6 mg/L (≈ 44 µM)	8.6 mg/L (≈ 27.8 µM)		
3.1 µM	6.7 µM	NC[C@H]1O[C@H](O[C@H]2[C@H](O)[C@@H](O[C@H]3O[C@H](CO)[C@@H](O)[C@H](N)[C@H]3O)[C@H](N)C[C@@H]2N)[C@H](O)[C@@H](O)[C@@H]1O [KANAMYCIN]						
		CC(C)(S)[C@@H](N)C(=O)O [PENICILLAMINE]	42.3 mg/L (≈ 283 µM)	5.8 mg/L (≈ 38.9 µM)	6.3 mg/L (≈ 42.2 µM)	6.3 mg/L (≈ 42.2 µM)		

Source: ChEMBL document CHEMBL3124827, “Design and synthesis of 2-styryl of 5-Nitroimidazole derivatives and antimicrobial activities as FabH inhibitors” (Eur J Med Chem, 2014)
